Source: ChEMBL document CHEMBL1137103, “4-Acylamino-and 4-ureidobenzamides as melanin-concentrating hormone (MCH) receptor 1 antagonists” (Bioorg Med Chem Lett, 2004)

Tests used:
[1] = biological target: T1, Melanin-concentrating hormone receptor 1 (Homo sapiens, UniProt Q99705); assay: Binding affinity against human Melanin-concentrating hormone receptor 1 stably transfected CHO cells was determined using [125I]MCH as radioligand; format: cell-based
How it was run: (§1)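 Whole-cell binding in CHO cells expressing the human receptor with [125I]-MCH tracer. Nonspecific binding defined with 1 µM MCH. IC50 values from displacement by various concentrations of test compound.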

[2] = biological target: T1, Melanin-concentrating hormone receptor 1; assay: Binding affinity against human Melanin-concentrating hormone receptor 1 stably transfected CHO cells was determined using scintillation proximity assay (SPA); format: cell-based
How it was run: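 Scintillation proximity binding with CHO membranes incubated with PEI-treated WGA-coupled PVT SPA beads and tracer over various test-compound concentrations. Nonspecific binding defined with 1 µM MCH; IC50 derived.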

[3] = biological target: T1, Melanin-concentrating hormone receptor 1; assay: Antagonistic activity against human Melanin-concentrating hormone receptor 1 stably transfected CHO cells was determined using IP3 assay; format: functional, cell-based
How it was run: (§2)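 CHO whole cells expressing the human receptor, labelled with 5 µCi [3H]-myo-inositol in inositol-free culture medium. Phosphatidylinositol turnover stimulated by submaximal MCH in the presence of increasing ligand concentrations. Generated [3H]-inositol phosphates purified on anion-exchange resin; IC50 derived.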

[4] = Inhibitory activity against Histamine H2 receptor
[5] = Inhibitory activity against Dopamine transporter; design: species or system Homo sapiens
[6] = biological target: D(1A) dopamine receptor (Homo sapiens) (UniProt P21728); assay: Inhibitory activity against Dopamine receptor D1 at 10 uM
[7] = biological target: Mu-type opioid receptor (Homo sapiens) (UniProt P35372); assay: Inhibitory activity against Opioid receptor mu 1 at 10 uM
[8] = biological target: T2, Melanin-concentrating hormone receptor 2 (Homo sapiens, UniProt Q969V1); assay: Binding affinity against human Melanin-concentrating hormone receptor 2 stably transfected CHO cells was determined using [125I]MCH as radioligand; format: cell-based; how it was run: as §1
[9] = biological target: T3, Adenosine receptor A3 (Homo sapiens) (UniProt P0DMS8); assay: Inhibitory activity against Adenosine A3 receptor at 10 uM
T3 sequence (whole entry): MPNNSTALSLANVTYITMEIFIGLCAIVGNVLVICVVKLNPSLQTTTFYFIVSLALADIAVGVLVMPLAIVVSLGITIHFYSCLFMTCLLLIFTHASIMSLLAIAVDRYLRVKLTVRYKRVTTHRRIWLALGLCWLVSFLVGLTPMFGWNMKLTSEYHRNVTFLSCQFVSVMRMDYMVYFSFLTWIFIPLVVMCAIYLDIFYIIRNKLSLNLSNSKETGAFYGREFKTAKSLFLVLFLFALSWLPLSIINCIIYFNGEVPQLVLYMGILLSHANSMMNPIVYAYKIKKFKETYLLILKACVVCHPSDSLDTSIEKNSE

[10] = biological target: T4, Muscarinic acetylcholine receptor M1 (Homo sapiens) (UniProt P11229); assay: Inhibitory activity against Muscarinic acetylcholine receptor M1 at 10 uM
T4 sequence (whole entry): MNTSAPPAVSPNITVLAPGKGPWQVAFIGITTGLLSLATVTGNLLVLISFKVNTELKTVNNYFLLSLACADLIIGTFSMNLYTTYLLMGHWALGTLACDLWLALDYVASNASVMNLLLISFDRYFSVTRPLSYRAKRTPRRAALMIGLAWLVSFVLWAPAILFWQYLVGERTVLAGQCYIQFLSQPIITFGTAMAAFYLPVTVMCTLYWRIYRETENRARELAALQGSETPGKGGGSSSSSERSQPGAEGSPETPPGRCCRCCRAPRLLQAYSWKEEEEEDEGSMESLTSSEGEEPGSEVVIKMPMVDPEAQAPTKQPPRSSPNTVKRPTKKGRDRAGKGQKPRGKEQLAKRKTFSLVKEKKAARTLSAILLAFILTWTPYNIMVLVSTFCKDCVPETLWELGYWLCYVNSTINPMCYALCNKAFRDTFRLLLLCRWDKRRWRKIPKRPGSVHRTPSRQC

[11] = biological target: Sodium-dependent noradrenaline transporter (Homo sapiens) (UniProt P23975); assay: Inhibitory activity against Norepinephrine transporter at 10 uM
[12] = Inhibitory activity against 5-hydroxytryptamine 2A receptor
[13] = biological target: T2, Melanin-concentrating hormone receptor 2; assay: Antagonistic activity against human Melanin-concentrating hormone receptor 2 stably transfected CHO cells was determined using IP3 assay; format: functional, cell-based; how it was run: as §2
[14] = Inhibitory activity against 5-hydroxytryptamine 2C receptor
[15] = biological target: D(2) dopamine receptor (Homo sapiens) (UniProt P14416); assay: Inhibitory activity against Dopamine receptor D2 at 10 uM
[16] = biological target: Sigma non-opioid intracellular receptor 1 (Homo sapiens) (UniProt Q99720); assay: Inhibitory activity against Opioid receptor sigma 1 at 10 uM
[17] = inhibitory activity against sodium channel (site 2) at 10 uM
[18] = biological target: T5, Muscarinic acetylcholine receptor M2 (Homo sapiens) (UniProt P08172); assay: Inhibitory activity against Muscarinic acetylcholine receptor M2 at 10 uM
T5 sequence (whole entry): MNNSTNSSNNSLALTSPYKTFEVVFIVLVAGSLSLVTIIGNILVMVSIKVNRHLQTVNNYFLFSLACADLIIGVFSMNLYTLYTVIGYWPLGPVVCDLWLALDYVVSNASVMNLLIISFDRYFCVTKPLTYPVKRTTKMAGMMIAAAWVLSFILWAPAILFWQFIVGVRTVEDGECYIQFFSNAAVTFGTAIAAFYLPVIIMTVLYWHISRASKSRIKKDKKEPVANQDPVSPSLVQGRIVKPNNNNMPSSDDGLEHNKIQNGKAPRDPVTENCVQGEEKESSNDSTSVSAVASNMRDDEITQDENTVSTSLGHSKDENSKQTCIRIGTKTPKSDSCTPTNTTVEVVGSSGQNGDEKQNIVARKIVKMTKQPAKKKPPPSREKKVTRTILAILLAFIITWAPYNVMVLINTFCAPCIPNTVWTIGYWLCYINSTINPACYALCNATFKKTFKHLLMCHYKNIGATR

T1 sequence (Q99705 whole entry): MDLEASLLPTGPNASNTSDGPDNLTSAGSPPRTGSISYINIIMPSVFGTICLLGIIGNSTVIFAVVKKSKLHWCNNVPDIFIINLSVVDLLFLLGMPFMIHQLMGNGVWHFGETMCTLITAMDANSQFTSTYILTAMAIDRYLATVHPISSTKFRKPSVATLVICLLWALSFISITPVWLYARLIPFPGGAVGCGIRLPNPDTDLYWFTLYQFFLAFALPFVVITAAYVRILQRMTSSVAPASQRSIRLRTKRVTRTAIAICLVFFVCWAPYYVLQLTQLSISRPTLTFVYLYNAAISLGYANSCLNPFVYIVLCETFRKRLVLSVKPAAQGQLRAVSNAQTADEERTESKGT
T2 sequence (Q969V1 whole entry): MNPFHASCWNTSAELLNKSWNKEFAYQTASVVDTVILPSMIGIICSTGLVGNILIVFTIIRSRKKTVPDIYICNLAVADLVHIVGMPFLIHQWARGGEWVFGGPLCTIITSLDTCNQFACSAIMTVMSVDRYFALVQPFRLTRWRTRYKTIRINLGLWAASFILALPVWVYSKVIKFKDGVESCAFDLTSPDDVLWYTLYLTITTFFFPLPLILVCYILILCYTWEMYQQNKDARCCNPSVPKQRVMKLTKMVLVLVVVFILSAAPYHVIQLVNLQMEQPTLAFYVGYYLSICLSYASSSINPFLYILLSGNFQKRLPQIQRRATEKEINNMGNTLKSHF
Sequence of Mu-type opioid receptor (Homo sapiens) (P35372 whole entry): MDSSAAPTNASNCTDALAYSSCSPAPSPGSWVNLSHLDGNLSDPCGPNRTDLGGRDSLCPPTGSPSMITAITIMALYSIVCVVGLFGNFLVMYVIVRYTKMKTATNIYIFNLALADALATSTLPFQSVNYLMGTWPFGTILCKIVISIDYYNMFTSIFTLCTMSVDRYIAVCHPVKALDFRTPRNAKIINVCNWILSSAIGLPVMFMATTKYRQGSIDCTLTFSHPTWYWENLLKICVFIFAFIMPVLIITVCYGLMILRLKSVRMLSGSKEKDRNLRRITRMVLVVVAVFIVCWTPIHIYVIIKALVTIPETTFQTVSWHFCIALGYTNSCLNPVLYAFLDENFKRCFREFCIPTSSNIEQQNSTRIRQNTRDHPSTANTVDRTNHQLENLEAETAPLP
Sequence of D(1A) dopamine receptor (Homo sapiens) (P21728 whole entry): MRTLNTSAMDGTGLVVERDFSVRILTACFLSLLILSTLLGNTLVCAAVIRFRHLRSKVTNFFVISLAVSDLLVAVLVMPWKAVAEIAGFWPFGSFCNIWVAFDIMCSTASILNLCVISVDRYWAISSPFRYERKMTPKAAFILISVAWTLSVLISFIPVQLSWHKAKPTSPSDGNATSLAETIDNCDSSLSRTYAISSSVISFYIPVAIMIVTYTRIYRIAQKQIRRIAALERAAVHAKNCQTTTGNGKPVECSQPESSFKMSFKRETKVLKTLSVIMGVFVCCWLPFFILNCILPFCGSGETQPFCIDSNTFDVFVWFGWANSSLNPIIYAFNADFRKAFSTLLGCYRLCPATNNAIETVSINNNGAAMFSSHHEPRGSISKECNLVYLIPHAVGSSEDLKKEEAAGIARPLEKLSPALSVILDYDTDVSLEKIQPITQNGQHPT
Sequence of Sodium-dependent noradrenaline transporter (Homo sapiens) (P23975 whole entry): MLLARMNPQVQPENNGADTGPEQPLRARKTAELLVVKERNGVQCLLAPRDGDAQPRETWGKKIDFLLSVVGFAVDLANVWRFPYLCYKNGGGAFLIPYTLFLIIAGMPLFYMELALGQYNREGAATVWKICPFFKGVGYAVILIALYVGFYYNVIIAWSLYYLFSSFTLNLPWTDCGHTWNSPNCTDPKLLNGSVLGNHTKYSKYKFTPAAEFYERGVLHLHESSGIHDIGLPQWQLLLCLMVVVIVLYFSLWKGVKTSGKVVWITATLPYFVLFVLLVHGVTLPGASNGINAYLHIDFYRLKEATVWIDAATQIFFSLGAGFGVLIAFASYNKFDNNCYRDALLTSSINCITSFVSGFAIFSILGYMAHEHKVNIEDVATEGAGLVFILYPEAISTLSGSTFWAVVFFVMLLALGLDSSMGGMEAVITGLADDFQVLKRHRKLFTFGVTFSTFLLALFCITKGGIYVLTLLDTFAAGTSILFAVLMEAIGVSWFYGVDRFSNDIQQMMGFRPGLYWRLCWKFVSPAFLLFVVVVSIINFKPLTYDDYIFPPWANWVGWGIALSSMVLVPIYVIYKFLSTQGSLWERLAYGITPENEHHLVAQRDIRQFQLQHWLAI
Sequence of D(2) dopamine receptor (Homo sapiens) (P14416 whole entry): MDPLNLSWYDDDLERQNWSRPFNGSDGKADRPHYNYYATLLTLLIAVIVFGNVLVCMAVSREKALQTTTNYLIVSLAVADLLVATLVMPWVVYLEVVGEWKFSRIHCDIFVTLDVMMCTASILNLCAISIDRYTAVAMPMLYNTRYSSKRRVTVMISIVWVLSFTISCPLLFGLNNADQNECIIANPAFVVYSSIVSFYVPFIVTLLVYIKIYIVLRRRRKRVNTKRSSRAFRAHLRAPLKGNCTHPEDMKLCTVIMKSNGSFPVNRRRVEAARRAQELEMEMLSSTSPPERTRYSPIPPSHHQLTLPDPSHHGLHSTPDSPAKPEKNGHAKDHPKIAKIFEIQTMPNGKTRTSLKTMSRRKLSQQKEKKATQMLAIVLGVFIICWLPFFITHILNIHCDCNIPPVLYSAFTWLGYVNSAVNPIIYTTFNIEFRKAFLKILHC
Sequence of Sigma non-opioid intracellular receptor 1 (Homo sapiens) (Q99720 whole entry): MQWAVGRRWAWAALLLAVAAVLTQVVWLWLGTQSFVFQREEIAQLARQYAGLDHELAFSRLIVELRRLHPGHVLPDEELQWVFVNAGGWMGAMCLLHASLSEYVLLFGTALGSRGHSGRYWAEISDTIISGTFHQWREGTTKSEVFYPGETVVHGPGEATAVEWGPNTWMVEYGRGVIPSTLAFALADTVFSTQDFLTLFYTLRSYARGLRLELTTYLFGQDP

| SMILES | IC50 [1] [µM] | IC50 [2] [µM] | IC50 [3] [µM] | also measured |
| --- | --- | --- | --- | --- |
| CCN(CC)CCNC(=O)c1ccc(NC(=O)Nc2cccc(OC(F)(F)F)c2)cc1OC | – | 2.5 | – | – |
| CCOc1cc(NC(=O)Nc2ccc(Oc3ccccc3)cc2)ccc1C(=O)NCCN(CC)CC | 0.24 | – | 1.95 | – |
| COc1cc(NC(=O)Nc2ccccc2Oc2ccccc2)ccc1C(=O)NCCCN1CCCCC1 | > 10 | – | – | – |
| CCN(CC)CCNC(=O)c1cc(Cl)c(NC(=O)Nc2ccc(Oc3ccccc3)cc2)cc1OC | – | > 100 | – | – |
| CCN(CC)CCNC(=O)c1ccc(NC(=O)Nc2ccc(OC(F)(F)F)cc2Br)cc1OC | – | 8.8 | – | – |
| COc1cc(NC(=O)Nc2cccc(Oc3ccccc3)c2)ccc1C(=O)NCCCN1CCOCC1 | 0.07 | – | 0.11 | IC50 [4]: 1.8 µM; IC50 [5]: 1.5 µM; inhibition [6]: 57%; inhibition [7]: 48%; IC50 [8]: > 100 µM; inhibition [9]: 48%; inhibition [10]: 64%; inhibition [11]: 68%; IC50 [12]: 0.67 µM; IC50 [13]: > 100 µM; IC50 [14]: 1.3 µM |
| COc1cc(NC(=O)Nc2ccc(Nc3ccccc3)cc2)ccc1C(=O)NCCCN1CCCCC1 | 0.85 | – | 1.44 | – |
| CCN(CC)CCNC(=O)c1ccc(NC(=O)Nc2ccc(C(F)(F)F)cc2)cc1 | 0.0053 | – | 0.17 | – |
| CCN(CC)CCNC(=O)c1ccc(NC(=O)Nc2ccccc2)cc1OC | – | > 100 | – | – |
| CCN(CC)CCNC(=O)c1ccc(NC(=O)Nc2ccc(C(F)(F)F)cc2)cc1OC | 0.02 | 0.05 | 0.17 | IC50 [8]: > 100 µM |
| CCN(CC)CCNC(=O)c1ccc(NC(=O)Nc2ccc(C(C)=O)cc2)cc1OC | – | 13 | – | – |
| CCN(CC)CCNC(=O)c1ccc(NC(=O)Nc2cccc(SC)c2)cc1OC | – | 4.7 | – | – |
| COc1cc(NC(=O)Nc2ccc(-c3ccccc3)cc2)ccc1C(=O)NCCCN(C)C | 1.48 | 9.1 | – | – |
| CCN(CC)CCNC(=O)c1ccc(NC(=O)Nc2ccc(F)c(Cl)c2)cc1OC | – | 3.9 | – | – |
| CCN(CC)CCNC(=O)c1ccc(NC(=O)Nc2ccc(C#N)cc2)cc1OC | – | 3.2 | – | – |
| CCN(CC)CCNC(=O)c1ccc(NC(=O)Nc2ccc(OC(F)(F)F)cc2)cc1 | 0.06 | – | 0.25 | IC50 [8]: > 100 µM; IC50 [13]: > 100 µM |
| CCN(CC)CCNC(=O)c1ccc(NC(=O)Nc2cccc(C(F)(F)F)c2)cc1OC | – | 7.9 | – | – |
| COc1cc(NC(=O)Nc2cccc(Nc3ccccc3)c2)ccc1C(=O)NCCCN1CCCCC1 | 0.0081 | – | 0.025 | IC50 [8]: 10 µM |
| CCN(CC)CCNC(=O)c1ccc(NC(=O)Nc2cc(OC)cc(OC)c2)cc1OC | – | 18 | – | – |
| CCN(CC)CCNC(=O)c1ccc(NC(=O)Nc2ccc(SC)cc2)cc1OC | – | 0.96 | – | – |
| CCN(CC)CCNC(=O)c1ccc(NC(=O)Nc2cc(Cl)cc(Cl)c2)cc1OC | – | 4.8 | – | – |
| CCN(CC)CCNC(=O)c1ccc(NC(=O)Nc2ccc(F)cc2)cc1OC | – | 15.8 | – | – |
| CCN(CC)CCNC(=O)c1ccc(NC(=O)Nc2ccc(SC(F)(F)F)cc2)cc1OC | – | 0.2 | – | – |
| CCN(CC)CCNC(=O)c1ccc(N(C)C(=O)N(C)c2ccc(Oc3ccccc3)cc2)cc1OC | – | > 100 | – | – |
| CCN(CC)CCNC(=O)c1ccc(NC(=O)Nc2ccc(C(=O)C(F)(F)F)cc2)cc1OC | – | 5.9 | – | – |
| CCN(CC)CCNC(=O)c1ccc(NC(=O)Nc2ccc(Br)cc2)cc1OC | – | 0.25 | – | – |
| COc1cc(NC(=O)Nc2cccc(Oc3ccccc3)c2)ccc1C(=O)NCCCN1CCCCC1 | 0.02 | – | 0.03 | IC50 [8]: > 100 µM |
| CCN(CC)CCN(C)C(=O)c1ccc(NC(=O)Nc2ccc(Oc3ccccc3)cc2)cc1OC | – | > 100 | – | – |
| CCN(CC)CCNC(=O)c1ccc(NC(=O)Nc2ccc(OC(F)(F)F)cc2)cc1OC | 0.05 | 0.15 | 0.26 | IC50 [4]: 2.2 µM; IC50 [5]: 6.9 µM; inhibition [6]: 78%; inhibition [15]: 79%; inhibition [7]: 44%; IC50 [8]: > 100 µM; inhibition [9]: 36%; inhibition [16]: 65%; inhibition [17]: 76%; inhibition [10]: 72%; inhibition [18]: 46%; inhibition [11]: 67%; IC50 [12]: 1.3 µM; IC50 [14]: 0.31 µM |
| CCN(CC)CCNC(=O)c1ccc(NC(=O)Nc2ccc(Cl)c(Cl)c2)cc1OC | – | 0.71 | – | – |

More lines, main results first:

| IC50 [1] [µM] | IC50 [2] [µM] | IC50 [3] [µM] | SMILES | also measured |
| --- | --- | --- | --- | --- |
| 0.64 | – | – | COc1cc(NC(=O)c2ccc(-c3ccccc3)cc2)ccc1C(=O)NCCN1CCN(Cc2ccccc2)CC1 | – |
| 2.45 | – | – | CCN(CC)CCNC(=O)c1ccc(-c2noc(-c3ccc(Oc4ccccc4)cc3)n2)cc1 | – |
| – | 0.54 | – | CCN(CC)CCNC(=O)c1ccc(N(C)C(=O)Nc2ccc(Oc3ccccc3)cc2)cc1OC | – |
| – | 5.8 | – | CCN(CC)CCNC(=O)c1ccc(NC(=O)N(C)c2ccc(Oc3ccccc3)cc2)cc1OC | – |
| 1.92 | – | – | COc1cc(NC(=O)c2ccc(Oc3ccccc3)cc2)ccc1C(=O)NCCCN(C)C | – |
| 0.13 | – | – | COc1cc(NC(=O)c2ccc(-c3ccccc3)cc2)ccc1C(=O)NC1CCN(Cc2ccccc2)CC1 | – |
| – | > 100 | – | CCN(CC)CCNC(=O)c1ccc(N2CCN(c3ccc(Oc4ccccc4)cc3)C2=O)cc1OC | – |
| 0.05 | – | – | COc1cc(NC(=O)Nc2ccc(Oc3ccccc3)cc2)ccc1C(=O)NCCCN1CCCCC1 | IC50 [8]: 10 µM; IC50 [13]: > 100 µM |
| 0.25 | – | 1.3 | CCN1CCCC1CNC(=O)c1ccc(NC(=O)Nc2ccc(Oc3ccccc3)cc2)cc1 (stereo unspecified) | IC50 [8]: 6.31 µM |
| 2.41 | – | 12 | COc1cc(NC(=O)c2ccc(-c3ccccc3)cc2)ccc1C(=O)NCCN(C)C | IC50 [8]: > 100 µM |
| 0.14 | 0.72 | 0.88 | CCN(CC)CCNC(=O)c1ccc(NC(=O)Nc2ccc(Oc3ccccc3)cc2)cc1OC | – |
| > 100 | – | – | CN(C)CCNC(=O)c1ccc(NC(=O)c2ccc(-c3ccccc3)cc2)cc1 | – |
| – | 11 | – | CCN(CC)CCN(C)C(=O)c1ccc(NC(=O)Nc2ccc(Oc3ccccc3)cc2)cc1 | – |
| 0.14 | – | 5.82 | O=C(Nc1ccc(Oc2ccccc2)cc1)Nc1ccc(C(=O)NCCN2CCN(Cc3ccccc3)CC2)cc1 | IC50 [8]: 2.88 µM |
| 0.53 | – | 3.45 | CCN1CCCC1CNC(=O)c1ccc(NC(=O)Nc2ccc(Oc3ccccc3)cc2)cc1OC (stereo unspecified) | – |
| 1.9 | – | – | CCN1CCCC1CNC(=O)c1ccc(-c2noc(-c3ccc(Oc4ccccc4)cc3)n2)cc1 (stereo unspecified) | – |
| 0.64 | – | 5.29 | COc1cc(NC(=O)c2ccc(-c3ccccc3)cc2)ccc1C(=O)NCCCN(C)C | IC50 [8]: > 100 µM |
| – | 3.5 | – | CCN(CC)CCNC(=O)c1ccc(NC(=O)Nc2ccc(Oc3ccccc3)cc2)cc1 | – |
| 1.97 | – | 6.81 | CCN(CC)CCNC(=O)c1ccc(NC(=O)c2ccc(Oc3ccccc3)cc2)cc1OC | – |
| 0.37 | – | – | CCN(CC)CCNC(=O)c1ccc(NC(=O)c2ccc(-c3ccccc3)cc2)cc1OC | – |
